Reference: ChEMBL document CHEMBL1126653, “Structure-function studies of amphiphilic antibacterial peptides” (1993)
Converted amounts (≈) assume the structure as drawn. Peptide text beside a SMILES is read from it.

Key:
[1] = test system: Staphylococcus aureus; assay: Compound tested for the activity against Staphylococcus aureus strain 1; format: functional
Method in brief: (§1)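 Microbroth dilution in Tryptic Soy Broth; inoculum 5×10^5 CFU/mL; plates incubated at 37 °C for 18-20 h; value reported as minimal inhibitory concentration (µg/mL).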

[2] = test system: Pseudomonas aeruginosa; assay: Compound tested for the antimicrobial activity against Pseudomonas aeruginosa strain 3; format: functional; method in brief: as §1
[3] = test system: Pseudomonas aeruginosa; assay: Compound tested for the antimicrobial activity against Pseudomonas aeruginosa strain ATCC 25916; format: functional; method in brief: as §1
[4] = test system: Pseudomonas aeruginosa; assay: Compound tested for the antimicrobial activity against Pseudomonas aeruginosa strain 2; format: functional; method in brief: as §1
[5] = test system: Staphylococcus aureus; assay: Compound tested for the activity against Staphylococcus aureus strain 2; format: functional; method in brief: as §1
[6] = Hemolytic activity towards human erythrocytes is evaluated for magainin 2 at peptide concentration of 25 ug/mL; format: functional
Method in brief: (§2)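 Washed human erythrocytes from healthy volunteers (3 mL packed cells, PBS pH 7.4 washes, diluted to 20 mL) exposed to peptide in PBS at 25-200 µg/mL, 30 min at 37 °C; supernatant absorbance at 576 nm after centrifugation; 0.1% Triton X-100 taken as 100% hemolysis; duplicates.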

[7] = test system: Pseudomonas aeruginosa; assay: Compound tested for the antimicrobial activity against Pseudomonas aeruginosa strain 9; format: functional; method in brief: as §1
[8] = test system: Shigella flexneri; assay: Compound tested for the antimicrobial activity against Shigella flexneri; format: functional
Method in brief: (§3)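 MIC by microbroth dilution in Tryptic Soy Broth; inoculum 5×10^5 CFU/mL; plates incubated 18-20 h at 37 °C; assay pH approximately 7.4.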

[9] = test system: Pseudomonas aeruginosa; assay: Compound tested for the antimicrobial activity against Pseudomonas aeruginosa strain 5; format: functional; method in brief: as §1
[10] = test system: Pseudomonas aeruginosa; assay: Compound tested for the antimicrobial activity against Pseudomonas aeruginosa strain 11; format: functional; method in brief: as §1
[11] = test system: Staphylococcus aureus; assay: Compound tested for the activity against Staphylococcus aureus strain 5; format: functional; method in brief: as §1
[12] = test system: Staphylococcus aureus; assay: Compound tested for the activity against Staphylococcus aureus strain 3; format: functional; method in brief: as §1
[13] = test system: Staphylococcus aureus; assay: Compound tested for the activity against Staphylococcus aureus strain 11; format: functional; method in brief: as §1
[14] = test system: Staphylococcus aureus; assay: Compound tested for the activity against Staphylococcus aureus strain 8; format: functional; method in brief: as §1
[15] = test system: Enterobacter cloacae; assay: Compound tested for the antimicrobial activity against Enterobacter cloacae ROS; format: functional; method in brief: as §3
[16] = Hemolytic activity towards human erythrocytes is evaluated for magainin 2 at peptide concentration of 50 µg/mL; format: functional; method in brief: as §2
[17] = test system: Staphylococcus aureus; assay: Compound tested for the activity against Staphylococcus aureus strain 4; format: functional; method in brief: as §1
[18] = test system: Staphylococcus aureus; assay: Compound tested for the activity against Staphylococcus aureus strain 10; format: functional; method in brief: as §1
[19] = test system: Klebsiella pneumoniae; assay: Compound tested for the antimicrobial activity against Klebsiella pneumoniae; format: functional; method in brief: as §3
[20] = test system: Pseudomonas aeruginosa; assay: Compound tested for in vitro susceptibility against ATCC strain 27853 of Pseudomonas aeruginosa; format: functional; settings: ATCC 27853; method in brief: as §1
[21] = test system: Proteus mirabilis; assay: Compound tested for the antimicrobial activity against Proteus mirabilis; format: functional; method in brief: as §1
[22] = test system: Pseudomonas aeruginosa; assay: Compound tested for the antimicrobial activity against Pseudomonas aeruginosa strain 4; format: functional; method in brief: as §1
[23] = Hemolytic activity towards human erythrocytes is evaluated for magainin 2 at peptide concentration of 100 µg/mL; format: functional; method in brief: as §2
[24] = test system: Enterobacter cloacae; assay: Compound tested for the antimicrobial activity against Enterobacter cloacae; format: functional; method in brief: as §1
[25] = test system: Staphylococcus aureus; assay: Compound tested for the activity against Staphylococcus aureus strain ATCC 28953; format: functional; method in brief: as §1
[26] = test system: Pseudomonas aeruginosa; assay: Compound tested for the antimicrobial activity against Pseudomonas aeruginosa strain 8; format: functional; method in brief: as §1
[27] = test system: Pseudomonas aeruginosa; assay: Compound tested for the antimicrobial activity against Pseudomonas aeruginosa strain 1; format: functional; method in brief: as §1
[28] = test system: Staphylococcus aureus; assay: Compound tested for the activity against Staphylococcus aureus strain 9; format: functional; method in brief: as §1
[29] = test system: Pseudomonas aeruginosa; assay: Compound tested for the antimicrobial activity against Pseudomonas aeruginosa strain 10; format: functional; method in brief: as §1
[30] = Hemolytic activity towards human erythrocytes is evaluated for magainin 2 at peptide concentration of 200 µg/mL; format: functional; method in brief: as §2
[31] = test system: Staphylococcus aureus; assay: Compound tested for the activity against Staphylococcus aureus strain 7; format: functional; method in brief: as §1
[32] = test system: Pseudomonas aeruginosa; assay: Compound tested for the antimicrobial activity against Pseudomonas aeruginosa strain 6; format: functional; method in brief: as §1
[33] = test system: Escherichia coli; assay: Compound tested for in vitro susceptibility against ATCC strain 25922 of Escherichia coli; format: functional; settings: ATCC25922; method in brief: as §1
[34] = test system: Pseudomonas aeruginosa; assay: Compound tested for the antimicrobial activity against Pseudomonas aeruginosa strain 7; format: functional; method in brief: as §1
[35] = test system: Staphylococcus aureus; assay: Compound tested for the activity against Staphylococcus aureus strain 6; format: functional; method in brief: as §1
[36] = test system: Salmonella enterica subsp. enterica serovar Anatum; assay: Compound tested for the antimicrobial activity against S. a natum; format: functional, salmoneila onotum; method in brief: as §1
[37] = test system: Acinetobacter calcoaceticus subsp. anitratus; assay: Compound tested for the antimicrobial activity against Acinetobacter anitratus; format: functional, aeinetobacter anitrotap; method in brief: as §3
[38] = test system: Staphylococcus aureus; assay: Compound tested for in vitro susceptibility against ATCC strain 29213 of Staphylococcus aureus; format: functional; method in brief: as §1

MIC [1] | MIC [2] | MIC [3] | MIC [4] | MIC [5] | MIC [7] | MIC [8] | MIC [9] | MIC [10] | MIC [11] | MIC [12] | MIC [13] | MIC [14] | MIC [15] | MIC [20] | MIC [33] | SMILES | Hemolysis [6] | Hemolysis [16] | Hemolysis [23] | Hemolysis [30] | also measured
3.12 µg/mL (≈ 1.44 µM) | 6.25 µg/mL (≈ 2.88 µM) | 3.12 µg/mL (≈ 1.44 µM) | 12.5 µg/mL (≈ 5.76 µM) | 25 µg/mL (≈ 11.5 µM) | > 100 µg/mL | 3.12 µg/mL (≈ 1.44 µM) | 12.5 µg/mL (≈ 5.76 µM) | 25 µg/mL (≈ 11.5 µM) | 50 µg/mL (≈ 23 µM) | 25 µg/mL (≈ 11.5 µM) | 25 µg/mL (≈ 11.5 µM) | 25 µg/mL (≈ 11.5 µM) | 12.5 µg/mL (≈ 5.76 µM) | 12.5 µg/mL (≈ 5.76 µM) | 6.25 µg/mL (≈ 2.88 µM) | CC(C)C[C@H](NC(=O)[C@H](CCCCN)NC(=O)[C@H](CC(C)C)NC(=O)[C@H](Cc1ccccc1)NC(=O)[C@H](CCCCN)NC(=O)[C@H](CCCCN)NC(=O)[C@H](C)NC(=O)[C@H](Cc1ccccc1)NC(=O)[C@H](CCCCN)NC(=O)[C@H](CCCCN)NC(=O)[C@H](Cc1ccccc1)NC(=O)[C@H](CC(C)C)NC(=O)[C@@H](N)CCCCN)C(=O)N[C@@H](Cc1ccccc1)C(=O)N[C@@H](CCCCN)C(=O)N[C@@H](C)C(=O)N[C@@H](Cc1c[nH]c2ccccc12)C(=O)O (H-KLFKKFAKKFLKLFKAW-OH) | 5% | 15% | 26% | 40% | MIC [17]: 25 µg/mL (≈ 11.5 µM); MIC [18]: 25 µg/mL (≈ 11.5 µM); MIC [19]: 12.5 µg/mL (≈ 5.76 µM); MIC [21]: > 100 µg/mL; MIC [22]: 12.5 µg/mL (≈ 5.76 µM); MIC [24]: 6.25 µg/mL (≈ 2.88 µM); MIC [25]: 25 µg/mL (≈ 11.5 µM); MIC [26]: 12.5 µg/mL (≈ 5.76 µM); MIC [27]: 6.25 µg/mL (≈ 2.88 µM); MIC [28]: 50 µg/mL (≈ 23 µM); MIC [29]: 50 µg/mL (≈ 23 µM); MIC [31]: 25 µg/mL (≈ 11.5 µM); MIC [32]: 25 µg/mL (≈ 11.5 µM); MIC [34]: 6.25 µg/mL (≈ 2.88 µM); MIC [35]: 25 µg/mL (≈ 11.5 µM); MIC [36]: 12.5 µg/mL (≈ 5.76 µM); MIC [37]: 6.25 µg/mL (≈ 2.88 µM)
12.5 µg/mL (≈ 5.37 µM) | 12.5 µg/mL (≈ 5.37 µM) | 3.12 µg/mL (≈ 1.34 µM) | 3.12 µg/mL (≈ 1.34 µM) | 6.25 µg/mL (≈ 2.68 µM) | > 100 µg/mL | 3.12 µg/mL (≈ 1.34 µM) | 12.5 µg/mL (≈ 5.37 µM) | > 100 µg/mL | 12.5 µg/mL (≈ 5.37 µM) | 25 µg/mL (≈ 10.7 µM) | 25 µg/mL (≈ 10.7 µM) | 25 µg/mL (≈ 10.7 µM) | 25 µg/mL (≈ 10.7 µM) | 3.12 µg/mL (≈ 1.34 µM) | 6.25 µg/mL (≈ 2.68 µM) | CC(C)C[C@H](NC(=O)[C@H](CCCCN)NC(=O)[C@H](CC(C)C)NC(=O)[C@H](Cc1c[nH]c2ccccc12)NC(=O)[C@H](CCCCN)NC(=O)[C@H](CCCCN)NC(=O)[C@H](C)NC(=O)[C@H](Cc1c[nH]c2ccccc12)NC(=O)[C@H](CCCCN)NC(=O)[C@H](CCCCN)NC(=O)[C@H](Cc1c[nH]c2ccccc12)NC(=O)[C@H](CC(C)C)NC(=O)[C@@H](N)CCCCN)C(=O)N[C@@H](Cc1c[nH]c2ccccc12)C(=O)N[C@@H](CCCCN)C(=O)N[C@@H](C)C(=O)N[C@@H](Cc1c[nH]c2ccccc12)C(=O)O (H-KLWKKWAKKWLKLWKAW-OH) | 10% | 18% | 31% | 55% | MIC [17]: 12.5 µg/mL (≈ 5.37 µM); MIC [18]: 25 µg/mL (≈ 10.7 µM); MIC [19]: 12.5 µg/mL (≈ 5.37 µM); MIC [21]: > 100 µg/mL; MIC [22]: 12.5 µg/mL (≈ 5.37 µM); MIC [24]: < 0.39 µg/mL; MIC [25]: 25 µg/mL (≈ 10.7 µM); MIC [26]: 12.5 µg/mL (≈ 5.37 µM); MIC [27]: 6.25 µg/mL (≈ 2.68 µM); MIC [38]: 50 µg/mL (≈ 21.5 µM); MIC [28]: 25 µg/mL (≈ 10.7 µM); MIC [29]: 25 µg/mL (≈ 10.7 µM); MIC [31]: 25 µg/mL (≈ 10.7 µM); MIC [32]: > 100 µg/mL; MIC [34]: 12.5 µg/mL (≈ 5.37 µM); MIC [35]: 12.5 µg/mL (≈ 5.37 µM); MIC [36]: 12.5 µg/mL (≈ 5.37 µM); MIC [37]: 3.12 µg/mL (≈ 1.34 µM)

SMILES | MIC [1] | MIC [2] | MIC [3] | MIC [4] | MIC [5] | MIC [7] | MIC [8] | MIC [9] | MIC [10] | MIC [11] | MIC [12] | MIC [13] | MIC [14] | MIC [15] | MIC [20] | MIC [33] | Hemolysis [6] | Hemolysis [16] | Hemolysis [23] | Hemolysis [30] | also measured
CC(C)C[C@H](NC(=O)[C@H](CCCCN)NC(=O)[C@H](CCCCN)NC(=O)[C@H](Cc1c[nH]c2ccccc12)NC(=O)[C@@H](N)CCCCN)C(=O)N[C@@H](C)C(=O)N[C@@H](CCCCN)C(=O)N[C@@H](CCCCN)C(=O)N[C@@H](Cc1c[nH]c2ccccc12)C(=O)O (H-KWKKLAKKW-OH) |  |  |  |  |  |  |  |  |  |  |  |  |  |  | 12.5 µg/mL (≈ 10.3 µM) | 25 µg/mL (≈ 20.6 µM) | 0% | 0% | 0% | 0% | MIC [38]: 25 µg/mL (≈ 20.6 µM)
